# Measurements taken from ChEMBL document CHEMBL3244034, “Semisynthetic cephalosporins. Synthesis and structure-activity relationships of 7-(1-pyrryl)- and 7-(1-indolyl)acetamidocephalosporin derivatives” (1978).
# Test system: Staphylococcus aureus
# Experiment: Antibacterial activity against benzylpenicillin-resistant Staphylococcus aureus after 17 hrs by serial two fold dilution method
# Assay type: functional
# Procedure, shortened: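 Agar dilution MIC. Compound was serially diluted twofold in Mueller-Hinton agar. The surface was inoculated with a diluted 18-24-h broth culture […]. Plates were incubated 17 h at 37 °C. MIC was taken as the lowest concentration giving complete or virtually complete inhibition of visible growth.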
row,Compound,MIC [µg/mL]
1,CCOC(=O)C(C(=O)N[C@@H]1C(=O)N2C(C(=O)O)=C(COC(C)=O)CS[C@H]12)n1cccc1 (some centres undefined),6.2
2,Cn1nnnc1SCC1=C(C(=O)O)N2C(=O)[C@@H](NC(=O)Cn3ccc4ccccc43)[C@H]2SC1,0.2
3,Cc1nnc(SCC2=C(C(=O)O)N3C(=O)[C@@H](NC(=O)Cn4cccc4C=O)[C@H]3SC2)s1,0.8

# Test system: Staphylococcus aureus
# Experiment: Antibacterial activity against Staphylococcus aureus after 17 hrs by serial two fold dilution method
# Assay type: functional
# Procedure, shortened: (§1)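 Agar dilution MIC: compound serially diluted twofold in Mueller-Hinton agar. Plate surfaces were inoculated with a suitably diluted 18-24-h broth culture and incubated 17 h at 37 °C. MIC was read as the lowest concentration giving complete or virtually complete inhibition of visible growth.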
row,Compound,MIC [µg/mL]
1,CCOC(=O)C(C(=O)N[C@@H]1C(=O)N2C(C(=O)O)=C(COC(C)=O)CS[C@H]12)n1cccc1 (some centres undefined),1.6
2,Cn1nnnc1SCC1=C(C(=O)O)N2C(=O)[C@@H](NC(=O)Cn3ccc4ccccc43)[C@H]2SC1,0.1
3,Cc1nnc(SCC2=C(C(=O)O)N3C(=O)[C@@H](NC(=O)Cn4cccc4C=O)[C@H]3SC2)s1,0.4

# Test system: Staphylococcus epidermidis
# Experiment: Antibacterial activity against Staphylococcus epidermidis after 17 hrs by serial two fold dilution method
# Assay type: functional
# Procedure, shortened: as §1
row,Compound,MIC [µg/mL]
1,CCOC(=O)C(C(=O)N[C@@H]1C(=O)N2C(C(=O)O)=C(COC(C)=O)CS[C@H]12)n1cccc1 (some centres undefined),3.1
2,Cn1nnnc1SCC1=C(C(=O)O)N2C(=O)[C@@H](NC(=O)Cn3ccc4ccccc43)[C@H]2SC1,0.4
3,Cc1nnc(SCC2=C(C(=O)O)N3C(=O)[C@@H](NC(=O)Cn4cccc4C=O)[C@H]3SC2)s1,1.6

# Test system: Enterococcus faecalis
# Experiment: Antibacterial activity against Staphylococcus faecalis after 17 hrs by serial two fold dilution method
# Assay type: functional
# Procedure, shortened: as §1
row,Compound,MIC [µg/mL]
1,CCOC(=O)C(C(=O)N[C@@H]1C(=O)N2C(C(=O)O)=C(COC(C)=O)CS[C@H]12)n1cccc1 (some centres undefined),> 100
2,Cn1nnnc1SCC1=C(C(=O)O)N2C(=O)[C@@H](NC(=O)Cn3ccc4ccccc43)[C@H]2SC1,> 100
3,Cc1nnc(SCC2=C(C(=O)O)N3C(=O)[C@@H](NC(=O)Cn4cccc4C=O)[C@H]3SC2)s1,> 100

# Test system: Streptococcus pneumoniae
# Experiment: Antibacterial activity against Streptococcus pneumoniae after 17 hrs by serial two fold dilution method
# Assay type: functional
# Procedure, shortened: as §1
row,Compound,MIC [µg/mL]
1,CCOC(=O)C(C(=O)N[C@@H]1C(=O)N2C(C(=O)O)=C(COC(C)=O)CS[C@H]12)n1cccc1 (some centres undefined),0.4
2,Cc1nnc(SCC2=C(C(=O)O)N3C(=O)[C@@H](NC(=O)Cn4cccc4C=O)[C@H]3SC2)s1,0.2

# Test system: Streptococcus pyogenes
# Experiment: Antibacterial activity against Streptococcus pyogenes after 17 hrs by serial two fold dilution method
# Assay type: functional
# Procedure, shortened: as §1
row,Compound,MIC [µg/mL]
1,CCOC(=O)C(C(=O)N[C@@H]1C(=O)N2C(C(=O)O)=C(COC(C)=O)CS[C@H]12)n1cccc1 (some centres undefined),0.4
2,Cn1nnnc1SCC1=C(C(=O)O)N2C(=O)[C@@H](NC(=O)Cn3ccc4ccccc43)[C@H]2SC1,0.05
3,Cc1nnc(SCC2=C(C(=O)O)N3C(=O)[C@@H](NC(=O)Cn4cccc4C=O)[C@H]3SC2)s1,0.2

# Test system: Klebsiella aerogenes
# Experiment: Antibacterial activity against Enterobacter aerogenes after 17 hrs by serial two fold dilution method
# Assay type: functional
row,Compound,MIC [µg/mL]
1,CCOC(=O)C(C(=O)N[C@@H]1C(=O)N2C(C(=O)O)=C(COC(C)=O)CS[C@H]12)n1cccc1 (some centres undefined),25
2,Cn1nnnc1SCC1=C(C(=O)O)N2C(=O)[C@@H](NC(=O)Cn3ccc4ccccc43)[C@H]2SC1,50
3,Cc1nnc(SCC2=C(C(=O)O)N3C(=O)[C@@H](NC(=O)Cn4cccc4C=O)[C@H]3SC2)s1,> 100

# Test system: Enterobacter cloacae
# Experiment: Antibacterial activity against Enterobacter cloacae after 17 hrs by serial two fold dilution method
# Assay type: functional
row,Compound,MIC [µg/mL]
1,CCOC(=O)C(C(=O)N[C@@H]1C(=O)N2C(C(=O)O)=C(COC(C)=O)CS[C@H]12)n1cccc1 (some centres undefined),25
2,Cn1nnnc1SCC1=C(C(=O)O)N2C(=O)[C@@H](NC(=O)Cn3ccc4ccccc43)[C@H]2SC1,50
3,Cc1nnc(SCC2=C(C(=O)O)N3C(=O)[C@@H](NC(=O)Cn4cccc4C=O)[C@H]3SC2)s1,> 100

# Test system: Escherichia coli
# Experiment: Antibacterial activity against Escherichia coli after 17 hrs by serial two fold dilution method
# Assay type: functional
# Procedure, shortened: as §1
row,Compound,MIC [µg/mL]
1,CCOC(=O)C(C(=O)N[C@@H]1C(=O)N2C(C(=O)O)=C(COC(C)=O)CS[C@H]12)n1cccc1 (some centres undefined),25
2,Cn1nnnc1SCC1=C(C(=O)O)N2C(=O)[C@@H](NC(=O)Cn3ccc4ccccc43)[C@H]2SC1,12.5
3,Cc1nnc(SCC2=C(C(=O)O)N3C(=O)[C@@H](NC(=O)Cn4cccc4C=O)[C@H]3SC2)s1,50

# Test system: Klebsiella pneumoniae
# Experiment: Antibacterial activity against Klebsiella pneumoniae after 17 hrs by serial two fold dilution method
# Assay type: functional
# Procedure, shortened: as §1
row,Compound,MIC [µg/mL]
1,CCOC(=O)C(C(=O)N[C@@H]1C(=O)N2C(C(=O)O)=C(COC(C)=O)CS[C@H]12)n1cccc1 (some centres undefined),25
2,Cn1nnnc1SCC1=C(C(=O)O)N2C(=O)[C@@H](NC(=O)Cn3ccc4ccccc43)[C@H]2SC1,12.5
3,Cc1nnc(SCC2=C(C(=O)O)N3C(=O)[C@@H](NC(=O)Cn4cccc4C=O)[C@H]3SC2)s1,50

# Test system: Proteus mirabilis
# Experiment: Antibacterial activity against Proteus mirabilis after 17 hrs by serial two fold dilution method
# Assay type: functional
# Procedure, shortened: as §1
row,Compound,MIC [µg/mL]
1,CCOC(=O)C(C(=O)N[C@@H]1C(=O)N2C(C(=O)O)=C(COC(C)=O)CS[C@H]12)n1cccc1 (some centres undefined),50
2,Cn1nnnc1SCC1=C(C(=O)O)N2C(=O)[C@@H](NC(=O)Cn3ccc4ccccc43)[C@H]2SC1,50
3,Cc1nnc(SCC2=C(C(=O)O)N3C(=O)[C@@H](NC(=O)Cn4cccc4C=O)[C@H]3SC2)s1,100

# Test system: Proteus vulgaris
# Experiment: Antibacterial activity against Proteus vulgaris after 17 hrs by serial two fold dilution method
# Assay type: functional
# Procedure, shortened: as §1
row,Compound,MIC [µg/mL]
1,CCOC(=O)C(C(=O)N[C@@H]1C(=O)N2C(C(=O)O)=C(COC(C)=O)CS[C@H]12)n1cccc1 (some centres undefined),> 100
2,Cn1nnnc1SCC1=C(C(=O)O)N2C(=O)[C@@H](NC(=O)Cn3ccc4ccccc43)[C@H]2SC1,> 100
3,Cc1nnc(SCC2=C(C(=O)O)N3C(=O)[C@@H](NC(=O)Cn4cccc4C=O)[C@H]3SC2)s1,> 100

# Test system: Providencia stuartii
# Experiment: Antibacterial activity against Providencia stuartii after 17 hrs by serial two fold dilution method
# Assay type: functional
# Procedure, shortened: as §1
row,Compound,MIC [µg/mL]
1,CCOC(=O)C(C(=O)N[C@@H]1C(=O)N2C(C(=O)O)=C(COC(C)=O)CS[C@H]12)n1cccc1 (some centres undefined),12.5
2,Cn1nnnc1SCC1=C(C(=O)O)N2C(=O)[C@@H](NC(=O)Cn3ccc4ccccc43)[C@H]2SC1,25
3,Cc1nnc(SCC2=C(C(=O)O)N3C(=O)[C@@H](NC(=O)Cn4cccc4C=O)[C@H]3SC2)s1,> 100

# Test system: Pseudomonas aeruginosa
# Experiment: Antibacterial activity against Pseudomonas aeruginosa after 17 hrs by serial two fold dilution method
# Assay type: functional
# Procedure, shortened: as §1
row,Compound,MIC [µg/mL]
1,CCOC(=O)C(C(=O)N[C@@H]1C(=O)N2C(C(=O)O)=C(COC(C)=O)CS[C@H]12)n1cccc1 (some centres undefined),> 100
2,Cn1nnnc1SCC1=C(C(=O)O)N2C(=O)[C@@H](NC(=O)Cn3ccc4ccccc43)[C@H]2SC1,> 100
3,Cc1nnc(SCC2=C(C(=O)O)N3C(=O)[C@@H](NC(=O)Cn4cccc4C=O)[C@H]3SC2)s1,> 100

# Test system: Salmonella
# Experiment: Antibacterial activity against Salmonella schottmuelleri after 17 hrs by serial two fold dilution method
# Assay type: functional
# Procedure, shortened: as §1
row,Compound,MIC [µg/mL]
1,CCOC(=O)C(C(=O)N[C@@H]1C(=O)N2C(C(=O)O)=C(COC(C)=O)CS[C@H]12)n1cccc1 (some centres undefined),25
2,Cn1nnnc1SCC1=C(C(=O)O)N2C(=O)[C@@H](NC(=O)Cn3ccc4ccccc43)[C@H]2SC1,6.2
3,Cc1nnc(SCC2=C(C(=O)O)N3C(=O)[C@@H](NC(=O)Cn4cccc4C=O)[C@H]3SC2)s1,12.5
